From ChEMBL document CHEMBL4706565, “Anti-glioma effects of 2-aminothiophene-3-carboxamide derivatives, ANO1 channel blockers” (Eur J Med Chem, 2020)
The source made the active and inactive calls. No cut-off for these calls is given here.

Legend:
[1] = molecular target: T1, Protein tweety homolog 1 (Mus musculus) (UniProt Q9D3A9); assay: Inhibition of GFP-fused mouse TTYH1 channel expressed in HEK293A cells assessed as inhibition of channel current amplitude at 1 to 10 uM at membrane potential of +80 mV by patch clamp electrophysiology assay; format: cell-based; conditions: HEK293-A, dose 1-10 µM
T1 sequence (whole entry): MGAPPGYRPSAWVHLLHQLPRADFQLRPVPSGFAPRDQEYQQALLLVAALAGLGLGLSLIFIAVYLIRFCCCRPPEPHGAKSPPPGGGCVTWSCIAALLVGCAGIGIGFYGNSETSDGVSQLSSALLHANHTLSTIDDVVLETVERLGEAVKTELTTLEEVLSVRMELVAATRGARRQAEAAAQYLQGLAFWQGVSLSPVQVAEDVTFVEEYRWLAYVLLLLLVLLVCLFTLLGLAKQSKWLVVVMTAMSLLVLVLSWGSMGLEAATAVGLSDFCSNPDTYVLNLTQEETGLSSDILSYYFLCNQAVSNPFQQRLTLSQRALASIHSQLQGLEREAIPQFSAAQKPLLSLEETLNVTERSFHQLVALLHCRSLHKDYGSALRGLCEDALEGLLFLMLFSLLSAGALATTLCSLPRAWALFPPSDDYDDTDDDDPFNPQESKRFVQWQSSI
Method in brief: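 Whole-cell recording at room temperature in HEK293A cells transfected with GFP-mANO1, GFP-mANO2 or GFP-mTTYH1. 1 s ramps from +80 to -80 mV, holding potential -10 mV. For ANO1/ANO2: pipette CsCl 146 mM with Ca-EGTA-NMDG, pH 7.3; bath NaCl-based, pH 7.3. For TTYH1: Tris-aspartate pipette (pH 7.2) and Tris-HCl bath (pH 7.4), with […] and BaCl2 added to block K+ channels, and hypotonic (220 mOsm/kg) bath. Washout recordings assessed reversibility.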

U-251 = assay: Antiproliferative activity against human U251 cells overexpressing ANO1 assessed as reduction in cell viability measured after 72 hrs by Celltiter-glo assay; format: functional
Method in brief: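 5.0×10^3 cells/well seeded, overnight, then compounds added as 1:4 serial dilutions in DMSO; viability read after 72 h with CellTiter-Glo luminescence. GI50 from fitted dose-response curves; triplicate wells, SD from three independent experiments. DMEM for U251 and U138, MEM for U87MG, both with 10% FBS and pen/strep, 37 °C, 5% CO2.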

[2] = molecular target: T2, Anoctamin-1 (Homo sapiens) (UniProt Q5XXA6); assay: Induction of ANO1 degradation in human U251 cells at 10 uM incubated for 24 hrs by western blot analysis; format: cell-based; conditions: U-251
T2 sequence (whole entry): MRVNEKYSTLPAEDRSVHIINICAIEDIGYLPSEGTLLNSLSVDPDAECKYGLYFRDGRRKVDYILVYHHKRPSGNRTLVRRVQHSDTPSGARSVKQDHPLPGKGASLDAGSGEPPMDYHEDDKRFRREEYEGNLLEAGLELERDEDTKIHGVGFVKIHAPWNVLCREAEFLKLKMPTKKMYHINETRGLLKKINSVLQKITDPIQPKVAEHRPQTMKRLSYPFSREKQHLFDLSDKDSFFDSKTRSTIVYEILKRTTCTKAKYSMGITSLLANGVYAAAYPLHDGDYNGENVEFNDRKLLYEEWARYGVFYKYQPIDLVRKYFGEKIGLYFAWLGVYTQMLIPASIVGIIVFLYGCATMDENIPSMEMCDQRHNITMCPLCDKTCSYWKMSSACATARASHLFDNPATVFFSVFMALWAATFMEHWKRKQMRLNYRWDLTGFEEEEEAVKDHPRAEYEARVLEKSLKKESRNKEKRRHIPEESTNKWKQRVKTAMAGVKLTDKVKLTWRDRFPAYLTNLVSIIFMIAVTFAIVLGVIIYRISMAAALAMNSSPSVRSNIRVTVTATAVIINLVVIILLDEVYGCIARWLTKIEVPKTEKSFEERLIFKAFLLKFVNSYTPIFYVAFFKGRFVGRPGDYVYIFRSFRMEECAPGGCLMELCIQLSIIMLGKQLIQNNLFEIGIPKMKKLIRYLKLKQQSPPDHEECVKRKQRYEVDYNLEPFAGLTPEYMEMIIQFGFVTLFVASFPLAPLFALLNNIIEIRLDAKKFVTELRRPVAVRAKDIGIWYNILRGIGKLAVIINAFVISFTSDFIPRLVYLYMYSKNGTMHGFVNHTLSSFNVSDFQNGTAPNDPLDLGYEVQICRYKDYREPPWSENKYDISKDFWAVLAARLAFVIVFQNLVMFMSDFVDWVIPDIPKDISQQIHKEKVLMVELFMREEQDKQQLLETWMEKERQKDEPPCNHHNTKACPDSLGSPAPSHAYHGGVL
Method in brief: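 U251 cells (5×10^5) treated with 10 μM inhibitor for 24 h. Alternatively, treated 6 h with 10 μM inhibitor, then MG132 (20 μM, a proteasome inhibitor) for a further 18 h. NP40 lysates immunoblotted for ANO1, β-actin as loading control; band densitometry.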

Compound	inhibition [1]	GI50 (U-251) [µM]	Activity [2]
NC(=O)c1c(NC(=S)NC(=O)c2ccc(Cl)cc2)sc2c1CCC2	inactive	12	Active
CC(C)(C)C(=O)Nc1sc2c(c1C(N)=O)CCC(C(C)(C)C)C2 (stereo unspecified)	inactive	12.6	Active
